Results collected from several papers.
Compare with care: the assays were run in different laboratories.

N.N.[Cl][Pt][Cl]
IC50 (184B5; cell growth or viability): 5.73 µM

Cc1ccnc2c1NC(=O)c1cccnc1N2C1CC1
IC90 (Human immunodeficiency virus 1; viral replication, inhibitor; human PBMC; clinical isolate): 227 nM

Nc1nc2c(ncn2COCCO)c(=O)[nH]1
MIC50 (Cowpox virus; microbial growth): 250 µM

COC(=O)c1cc(-c2cccc(NC(=O)Nc3ccccc3)c2)on1
MIC (Mycolicibacterium fortuitum; microbial growth, broth dilution; ATCC6841; 48 h): > 64 µg/mL

CO[C@H]1/C=C/O[C@@]2(C)Oc3c(C)c(O)c4c(O)c(c(/C=N/N5CCN(C)CC5)c(O)c4c3C2=O)NC(=O)/C(C)=C\C=C\[C@H](C)[C@H](O)[C@@H](C)[C@@H](O)[C@@H](C)[C@H](OC(C)=O)[C@@H]1C
MIC (Mycobacterium marinum; microbial growth; ATCC927): < 0.2 µg/mL

COC(=O)c1cc(-c2cccc(NC(=O)Nc3cc(Cl)ccc3Cl)c2)on1
MIC (Mycolicibacterium fortuitum; microbial growth, broth dilution; ATCC6841; 48 h): > 64 µg/mL

CC(C(=O)NCc1ccccc1)c1cccc(C(OC(=O)NCc2ccccc2)c2ccccc2)c1 (stereo not drawn)
IC50 (CCRF-CEM; cell growth or viability; 72 h): 2.7 µM

COC(=O)c1cc(-c2cccc(NC(=S)Nc3ccc(C#N)cc3)c2)on1
MIC (Mycolicibacterium fortuitum; microbial growth, broth dilution; ATCC6841; 48 h): 64 µg/mL

COc1ccc(C=NNC(=S)Nc2ccc(C#N)cc2)cc1
IC50 (CCRF-CEM; cell growth or viability; 72 h): > 200 µg/mL

CCOC(=O)c1c(CSc2ccccc2)n(C)c2cc(Br)c(O)c(CN(C)C)c12.Cl.O
MIC50 (Cowpox virus; microbial growth): > 20 µg/mL

COC(=O)c1cc(-c2cccc(NC(=S)Nc3cccc(Br)c3)c2)on1
MIC (Mycolicibacterium fortuitum; microbial growth, broth dilution; ATCC6841; 48 h): > 64 µg/mL

COc1cc(C(=O)c2cc3c(-c4ccccc4)c(O)ccc3o2)cc(OC)c1OC
IC50 (CCRF-CEM; cell growth or viability; 72 h): > 50 µM

CCOC(=O)c1nnn(-c2cccc(NC(=O)Nc3ccc(Cl)c(Cl)c3)c2)c1C
MIC (Mycolicibacterium fortuitum; microbial growth, broth dilution; ATCC6841; 48 h): > 64 µg/mL

Nc1nc(O)c2ncn(COC(CO)CO)c2n1
MIC50 (Cowpox virus; microbial growth): > 100 µM

CC(C(=O)N1CCCCC1)c1cccc(C(OC(=O)N2CCCCC2)c2ccccc2)c1 (stereo not drawn)
IC50 (CCRF-CEM; cell growth or viability; 72 h): 13 µM

Cc1ccc(-c2nc3ccc(C)cn3c2CC(=O)N(C)C)cc1
MIC (Mycobacterium marinum; microbial growth; 5 days): > 50 µM

COC(=O)c1cc(-c2cccc(NC(=O)Nc3ccc(F)cc3)c2)on1
MIC (Mycolicibacterium fortuitum; microbial growth, broth dilution; ATCC6841; 48 h): > 64 µg/mL

N#Cc1ccc(NC(=S)NN=Cc2ccc(N(CCCl)CCCl)cc2)cc1
IC50 (CCRF-CEM; cell growth or viability; 72 h): 0.7 µg/mL
